The source made the active and inactive calls. No cut-off for these calls is given here.
What was measured:
[1] = tested on: CCRF-CEM; assay: Antiproliferative activity against human CCRF-CEM cells assessed as inhibition of cell viability after 72 hrs by CCK-8 assay; assay type: functional, cell-based
In short: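 Cells kept at 37 °C, 5% CO2 in DMEM or RPMI-1640 with 10% FBS and 1% penicillin/streptomycin, then seeded at 3000 cells/well (adherent) or 10,000 cells/well (suspension). Exposed to a range of concentrations for 72 h. CCK-8 added for 1-4 h before reading A450. […] Three independent experiments.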

[2] = tested on: A549; assay: Induction of apoptosis in human A549 cells assessed as late apoptotic cells at 1 uM after 48 hrs by AnnexinV-FITC/PI staining-based flow cytometric analysis (reference value: 7.66%); assay type: functional
[3] = biological target: Cyclin-dependent kinase-like 2 (Homo sapiens) (UniProt Q92772); assay: Inhibition of human CDKL2 at 1 uM at 1 uM by radiometric method relative to control
In short: (§1)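 Percent inhibition of kinase activity at a single compound concentration, measured by the outsourced Eurofins KinaseProfiler panel. Values are the mean of two independent experiments.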

[4] = biological target: TGF-beta receptor type-2 (Homo sapiens) (UniProt P37173); assay: Inhibition of human TGFBR2 (188 to end residues) at 1 uM using myelin basic protein as substrate measured after 120 mins in presence of [gamma33P]ATP by scintillation counting method relative to control; in short: as §1
[5] = tested on: Serine/threonine-protein kinase Nek4 (Homo sapiens), P51957 [P225A]; assay: Inhibition of recombinant full-length human NEK4 P225A mutant at 1 uM using myelin basic protein as substrate measured after 40 mins in presence of [gamma33P]ATP by scintillation counting method relative to control
Serine/threonine-protein kinase Nek4 (Homo sapiens), P51957 [P225A], sequence (P51957 whole entry P225A, the tested form may be a part): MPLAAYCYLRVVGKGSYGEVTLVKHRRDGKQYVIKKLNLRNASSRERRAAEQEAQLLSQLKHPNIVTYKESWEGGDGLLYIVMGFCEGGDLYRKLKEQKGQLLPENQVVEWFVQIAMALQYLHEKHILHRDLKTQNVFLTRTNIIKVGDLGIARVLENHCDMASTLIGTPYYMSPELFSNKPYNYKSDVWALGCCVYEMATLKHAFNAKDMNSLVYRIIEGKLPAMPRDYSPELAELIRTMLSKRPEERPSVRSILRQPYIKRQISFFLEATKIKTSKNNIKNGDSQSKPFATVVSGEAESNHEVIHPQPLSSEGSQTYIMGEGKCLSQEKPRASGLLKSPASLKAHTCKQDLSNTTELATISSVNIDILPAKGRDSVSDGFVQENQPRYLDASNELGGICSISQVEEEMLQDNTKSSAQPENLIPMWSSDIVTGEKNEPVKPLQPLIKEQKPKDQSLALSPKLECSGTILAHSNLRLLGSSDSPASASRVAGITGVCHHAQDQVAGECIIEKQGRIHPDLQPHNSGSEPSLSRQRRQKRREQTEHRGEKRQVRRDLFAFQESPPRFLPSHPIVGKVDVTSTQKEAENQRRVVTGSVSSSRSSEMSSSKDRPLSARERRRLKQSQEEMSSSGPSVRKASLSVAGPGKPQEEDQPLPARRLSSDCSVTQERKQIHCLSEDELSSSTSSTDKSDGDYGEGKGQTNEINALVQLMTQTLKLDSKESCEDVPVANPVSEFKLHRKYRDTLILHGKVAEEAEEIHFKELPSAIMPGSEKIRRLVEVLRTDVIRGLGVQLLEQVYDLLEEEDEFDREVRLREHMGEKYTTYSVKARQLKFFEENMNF

[6] = biological target: Mitogen-activated protein kinase kinase kinase 7 (Homo sapiens) (UniProt O43318); assay: Inhibition of human TAK1 (1 to 303 residues) at 1 uM using casein as substrate measured after 40 mins in presence of [gamma33P]ATP by scintillation counting method relative to control; in short: as §1
Mitogen-activated protein kinase kinase kinase 7 (Homo sapiens), sequence (O43318 whole entry, the tested form may be a part): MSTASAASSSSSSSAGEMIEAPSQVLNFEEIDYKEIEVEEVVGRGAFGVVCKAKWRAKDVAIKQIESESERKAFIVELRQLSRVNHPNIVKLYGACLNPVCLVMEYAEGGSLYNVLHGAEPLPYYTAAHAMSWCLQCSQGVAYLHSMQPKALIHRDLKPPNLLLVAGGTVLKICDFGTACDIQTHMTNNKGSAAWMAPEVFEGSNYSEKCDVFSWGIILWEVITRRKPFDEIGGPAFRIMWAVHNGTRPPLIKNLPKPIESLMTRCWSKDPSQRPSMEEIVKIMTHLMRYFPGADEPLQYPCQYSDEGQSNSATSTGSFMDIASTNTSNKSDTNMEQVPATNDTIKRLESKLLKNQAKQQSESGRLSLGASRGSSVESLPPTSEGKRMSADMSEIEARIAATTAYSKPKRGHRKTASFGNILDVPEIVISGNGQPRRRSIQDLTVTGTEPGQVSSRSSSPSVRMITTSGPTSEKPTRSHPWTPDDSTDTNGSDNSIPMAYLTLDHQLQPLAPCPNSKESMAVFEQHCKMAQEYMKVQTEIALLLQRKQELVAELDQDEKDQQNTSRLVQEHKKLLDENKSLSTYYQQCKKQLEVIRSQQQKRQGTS

[7] = biological target: Tyrosine-protein kinase ITK/TSK (Homo sapiens) (UniProt Q08881); assay: Inhibition of recombinant human ITK (352 to 617 residues) at 1 uM using myelin basic protein as substrate measured after 40 mins in presence of [gamma33P]ATP by scintillation counting method relative to control
[8] = biological target: Phosphorylase b kinase gamma catalytic chain, skeletal muscle/heart isoform (Homo sapiens) (UniProt Q16816); assay: Inhibition of recombinant full-length human PhKgamma1 at 1 uM using KKLNRTLSFAEPG as substrate measured after 120 mins in presence of [gamma33P]ATP by scintillation counting method relative to control
Phosphorylase b kinase gamma catalytic chain, skeletal muscle/heart isoform (Homo sapiens), sequence (Q16816 whole entry, looked up, canonical isoform): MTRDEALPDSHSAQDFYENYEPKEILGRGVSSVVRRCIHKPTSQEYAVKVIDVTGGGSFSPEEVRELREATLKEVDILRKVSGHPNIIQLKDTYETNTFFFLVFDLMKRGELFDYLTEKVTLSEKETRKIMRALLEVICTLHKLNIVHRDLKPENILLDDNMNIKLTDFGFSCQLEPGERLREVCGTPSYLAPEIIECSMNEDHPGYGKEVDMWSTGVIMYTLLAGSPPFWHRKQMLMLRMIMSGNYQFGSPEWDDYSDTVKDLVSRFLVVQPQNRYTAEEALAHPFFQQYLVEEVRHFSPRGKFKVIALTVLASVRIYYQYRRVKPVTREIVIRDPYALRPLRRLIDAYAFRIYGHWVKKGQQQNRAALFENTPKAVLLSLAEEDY

[9] = biological target: 3-phosphoinositide-dependent protein kinase 1 (Homo sapiens) (UniProt O15530); assay: Inhibition of recombinant human PDK1 (52 to end residues) at 1 uM using PDKtide as substrate measured after 40 mins in presence of [gamma33P]ATP by scintillation counting method relative to control
[10] = biological target: CDK6/cyclin D3 (Homo sapiens) (UniProt P30281+Q00534); assay: Inhibition of recombinant full-length human CDK6/cyclinD3 at 500 nM using histone H1 as substrate measured after 40 mins in presence of [gamma33P]ATP by scintillation counting method relative to control; assay type: protein-complex assay; in short: as §1
[11] = biological target: [Pyruvate dehydrogenase (acetyl-transferring)] kinase isozyme 4, mitochondrial (Homo sapiens) (UniProt Q16654); assay: Inhibition of recombinant full-length human PDHK4 at 1 uM using KKKYHGHSMSDPGVSYRT as substrate measured after 40 mins in presence of [gamma33P]ATP by scintillation counting method relative to control
[12] = tested on: A549; assay: Downregulation of cyclin T1 expression in human A549 cells at 0.25 to 1 uM after 24 hrs by Western blot analysis; assay type: functional, cell-based
In short: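 A549 and H1299 cells treated for 24 h with serial dilutions alongside a DMSO control. Protein extracts resolved and immunoblotted.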

[13] = biological target: Tau-tubulin kinase 1 (Homo sapiens) (UniProt Q5TCY1); assay: Inhibition of recombinant human TTBK1 (1 to 479 residues) at 1 uM using casein as substrate measured after 40 mins in presence of [gamma33P]ATP by scintillation counting method relative to control
Tau-tubulin kinase 1 (Homo sapiens), sequence (Q5TCY1 whole entry, the tested form may be a part): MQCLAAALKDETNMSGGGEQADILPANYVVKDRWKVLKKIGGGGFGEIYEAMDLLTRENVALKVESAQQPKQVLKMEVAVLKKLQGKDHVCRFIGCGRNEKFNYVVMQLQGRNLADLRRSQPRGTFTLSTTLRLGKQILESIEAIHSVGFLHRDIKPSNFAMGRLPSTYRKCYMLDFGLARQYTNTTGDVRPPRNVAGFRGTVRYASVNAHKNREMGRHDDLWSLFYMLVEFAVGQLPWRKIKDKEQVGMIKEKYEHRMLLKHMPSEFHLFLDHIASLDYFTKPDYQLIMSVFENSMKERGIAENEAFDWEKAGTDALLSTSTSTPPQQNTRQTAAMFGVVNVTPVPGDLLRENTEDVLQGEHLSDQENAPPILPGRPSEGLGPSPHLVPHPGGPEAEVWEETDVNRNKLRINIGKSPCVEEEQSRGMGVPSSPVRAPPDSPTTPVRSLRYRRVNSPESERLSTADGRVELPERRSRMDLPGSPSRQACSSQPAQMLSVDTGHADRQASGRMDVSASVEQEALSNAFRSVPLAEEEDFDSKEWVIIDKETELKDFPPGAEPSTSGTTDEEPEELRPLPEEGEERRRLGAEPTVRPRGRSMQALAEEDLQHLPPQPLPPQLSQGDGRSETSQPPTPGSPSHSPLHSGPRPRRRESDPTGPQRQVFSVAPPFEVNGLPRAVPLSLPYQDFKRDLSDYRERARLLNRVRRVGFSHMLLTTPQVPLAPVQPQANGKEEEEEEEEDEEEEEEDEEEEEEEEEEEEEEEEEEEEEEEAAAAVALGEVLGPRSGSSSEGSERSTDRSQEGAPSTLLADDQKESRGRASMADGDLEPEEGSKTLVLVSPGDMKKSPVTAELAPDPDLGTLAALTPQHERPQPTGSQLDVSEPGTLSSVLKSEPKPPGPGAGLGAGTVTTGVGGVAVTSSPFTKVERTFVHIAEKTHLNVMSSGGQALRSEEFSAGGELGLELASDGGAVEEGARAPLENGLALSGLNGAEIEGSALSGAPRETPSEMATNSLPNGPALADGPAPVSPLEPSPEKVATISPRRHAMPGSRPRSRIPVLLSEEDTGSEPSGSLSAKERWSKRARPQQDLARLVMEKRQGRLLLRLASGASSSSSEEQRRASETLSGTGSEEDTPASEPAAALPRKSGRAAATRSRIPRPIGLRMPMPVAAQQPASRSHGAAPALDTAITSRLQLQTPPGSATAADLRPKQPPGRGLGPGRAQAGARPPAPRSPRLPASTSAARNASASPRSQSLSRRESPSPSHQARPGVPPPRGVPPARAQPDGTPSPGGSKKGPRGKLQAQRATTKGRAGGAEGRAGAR

[14] = biological target: Epidermal growth factor receptor (Homo sapiens) (UniProt P00533); assay: Inhibition of recombinant human EGFR (696 to end residues) at 1 uM using poly (Glu,Tyr) 4:1 as substrate incubated for 40 mins in presence of [gamma-33P]ATP at Km concentration by radiometric assay relative to control
[15] = Half life in Sprague-Dawley rat liver microsomes at 2 uM in presence of NADPH measured up to 1 hr by HPLC analysis; assay type: ADME, Microsome
In short: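 Compound at 2 μM incubated at 37 °C with liver microsomes (1 mg/mL), 3 mM MgCl2 and 0.1 M phosphate buffer pH 7.4; 5 min preincubation, then started with 3 mM NADPH. Aliquots (n = 3) at 0, 10, 20, 30, 45, 60 min quenched with ice-cold acetonitrile, centrifuged, supernatant by HPLC. t1/2 from linear-regression kinetic constant k.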

[16] = biological target: Death-associated protein kinase 1 (Homo sapiens) (UniProt P53355); assay: Inhibition of recombinant human DAPK1 (1 to 296 residues) at 1 uM using KKLNRTLSFAEPG as substrate measured after 40 mins in presence of [gamma33P]ATP by scintillation counting method relative to control
[17] = biological target: Ribosomal protein S6 kinase alpha-2 (Homo sapiens) (UniProt Q15349); assay: Inhibition of human Rsk2 (2 to end residues) at 1 uM using KKKNRTLSVA as substrate measured after 40 mins in presence of [gamma33P]ATP by scintillation counting method relative to control; in short: as §1
Ribosomal protein S6 kinase alpha-2 (Homo sapiens), sequence (Q15349 whole entry): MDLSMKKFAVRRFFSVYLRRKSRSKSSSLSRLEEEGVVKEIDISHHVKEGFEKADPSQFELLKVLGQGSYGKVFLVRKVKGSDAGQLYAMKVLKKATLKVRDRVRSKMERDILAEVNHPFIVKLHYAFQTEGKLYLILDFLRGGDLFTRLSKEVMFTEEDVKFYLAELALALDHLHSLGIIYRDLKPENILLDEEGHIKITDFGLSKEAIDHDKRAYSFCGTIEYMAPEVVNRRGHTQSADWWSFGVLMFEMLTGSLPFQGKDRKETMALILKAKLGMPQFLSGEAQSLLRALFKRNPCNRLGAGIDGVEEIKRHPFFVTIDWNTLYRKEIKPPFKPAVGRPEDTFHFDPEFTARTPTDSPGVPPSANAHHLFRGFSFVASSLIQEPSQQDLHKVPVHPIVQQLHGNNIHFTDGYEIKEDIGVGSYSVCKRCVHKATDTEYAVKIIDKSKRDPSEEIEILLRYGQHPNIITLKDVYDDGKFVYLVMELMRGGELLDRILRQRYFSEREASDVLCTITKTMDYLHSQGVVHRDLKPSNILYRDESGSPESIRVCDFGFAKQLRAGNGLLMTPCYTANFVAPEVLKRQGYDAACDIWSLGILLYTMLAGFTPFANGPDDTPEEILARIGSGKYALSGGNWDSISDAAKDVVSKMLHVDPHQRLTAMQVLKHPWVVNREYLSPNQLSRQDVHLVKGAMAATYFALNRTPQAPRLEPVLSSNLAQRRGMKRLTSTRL

[18] = biological target: Interleukin-1 receptor-associated kinase 1 (Homo sapiens) (UniProt P51617); conditions: 1 uM
[19] = biological target: Mitogen-activated protein kinase kinase kinase kinase 4 (Homo sapiens) (UniProt O95819); assay: Inhibition of recombinant human MAP4K4 (1 to 328 residues) at 1 uM using RLGRDKYKTLRQIRQ as substrate measured after 40 mins in presence of [gamma33P]ATP by scintillation counting method relative to control
[20] = biological target: Serine/threonine-protein kinase D2 (Homo sapiens) (UniProt Q9BZL6); assay: Inhibition of recombinant full-length human PKD2 at 1 uM using KKLNRTLSVA as substrate measured after 40 mins in presence of [gamma33P]ATP by scintillation counting method relative to control
Serine/threonine-protein kinase D2 (Homo sapiens), sequence (Q9BZL6 whole entry): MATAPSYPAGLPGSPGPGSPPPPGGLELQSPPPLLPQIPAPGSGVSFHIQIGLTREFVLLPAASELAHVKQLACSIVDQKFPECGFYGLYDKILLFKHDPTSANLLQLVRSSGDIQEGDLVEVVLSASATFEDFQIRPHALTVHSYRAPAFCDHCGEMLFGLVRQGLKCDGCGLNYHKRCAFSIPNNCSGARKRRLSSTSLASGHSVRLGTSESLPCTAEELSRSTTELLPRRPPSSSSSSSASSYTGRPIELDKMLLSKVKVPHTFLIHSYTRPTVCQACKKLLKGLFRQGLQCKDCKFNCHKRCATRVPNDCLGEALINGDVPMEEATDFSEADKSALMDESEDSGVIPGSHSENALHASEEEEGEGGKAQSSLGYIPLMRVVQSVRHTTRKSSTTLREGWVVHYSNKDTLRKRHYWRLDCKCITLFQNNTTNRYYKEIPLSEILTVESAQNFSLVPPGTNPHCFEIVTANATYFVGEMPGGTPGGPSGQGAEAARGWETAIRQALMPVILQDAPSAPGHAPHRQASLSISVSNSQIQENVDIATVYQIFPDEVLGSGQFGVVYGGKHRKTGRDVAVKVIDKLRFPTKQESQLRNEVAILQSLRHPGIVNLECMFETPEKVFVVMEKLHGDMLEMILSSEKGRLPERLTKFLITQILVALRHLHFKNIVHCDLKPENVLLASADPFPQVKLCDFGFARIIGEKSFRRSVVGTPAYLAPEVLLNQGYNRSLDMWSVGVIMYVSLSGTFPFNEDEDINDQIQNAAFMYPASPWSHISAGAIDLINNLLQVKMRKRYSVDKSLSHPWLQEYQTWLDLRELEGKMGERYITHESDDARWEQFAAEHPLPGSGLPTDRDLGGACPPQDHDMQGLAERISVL

[21] = biological target: Vascular endothelial growth factor receptor 1 (Homo sapiens) (UniProt P17948); assay: Inhibition of recombinant human Flt1 (783 to end residues) at 1 uM using KKKSPGEYVNIEFG as substrate measured after 40 mins in presence of [gamma33P]ATP by scintillation counting method relative to control
[22] = biological target: Mitogen-activated protein kinase kinase kinase 10 (Homo sapiens) (UniProt Q02779); assay: Inhibition of recombinant human MLK2 (1 to 449 residues) at 1 uM using myelin basic protein as substrate measured after 40 mins in presence of [gamma33P]ATP by scintillation counting method relative to control

Which results are given for `CN(C)C(=O)c1cc2cnc(Nc3ccc(NC(=O)CCCCCCCN=C=S)cc3)nc2n1C1CCCC1`?
IC50 [1]: > 10 µM; Activity [2]: 16.4%; inhibition [3]: 57%; inhibition [4]: 15%; inhibition [5]: 63%; inhibition [6]: 79%; inhibition [7]: 91%; inhibition [8]: 71%; inhibition [9]: 1%; inhibition [10]: 48%; inhibition [11]: -3%; Activity [12]: Active; inhibition [13]: -7%; inhibition [14]: 21%; half-life at 2 µM [15]: 40.8 min; inhibition [16]: -5%; inhibition [17]: 19%; inhibition [18]: 98%; inhibition [19]: 16%; inhibition [20]: -6%; inhibition [21]: 71%; inhibition [22]: 65%

— ChEMBL document CHEMBL4376814, “Novel cyclin-dependent kinase 9 (CDK9) inhibitor with suppression of cancer stemness activity against non-small-cell lung cancer” (Eur J Med Chem, 2019)
